A selection: hits, their analogues and other compounds. The true share with any hit is near 2.2%.
EBI2 block: antagonists of human EBI2 receptor. EBI2 beta-arrestin recruitment, luminescence, 7a,25-OHC stimulated. P32249. inhibition, % at 5 µM. actives 0.81% (n = 360,000); in the data active = inhibition above about 38%;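 note: enzyme fragment complementation signal reports receptor beta-arrestin coupling in cells; 0% = agonist plus DMSO wells and 100% = wells without agonist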
CCR6 antag: antagonists of human CCR6 receptor; inhibition, % at 20 µM; CHO-K1 CCR6 PathHunter beta-arrestin, luminescence, CCL20-stimulated; actives 0.49% (n = 340,000); P51684;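 active = compounds whose inhibition of the agonist-driven luminescence signal at 20 µM reaches about 50%, limit read from the data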;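 note: cells stimulated with CCL20 at 14 nM final; plate controls were DMSO with CCL20 for no effect and DMSO without agonist for full effect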
HTR2A ag: activates the mouse 5-HT2A serotonin receptor | CHO-K1 mHTR2A beta-arrestin complementation, luminescence; percent of 30 µM serotonin response | AID 624169 | actives 0.66% (n = 360,000) | P35363 | activation, % at 7.6 µM;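 active = activation above a run cutoff, the mean activation of all tested compounds plus 3 SD, cut at about 14% in these data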;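 note: 0% = plate median of compound wells and 100% = 30 µM serotonin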
APJ antag: APJ receptor antagonism. inhibition, % at 20 µM. actives 0.32% (n = 330,000). CHO-K1 APJ beta-arrestin complementation, luminescence. P35414. AID 2521;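 active = inhibition above about 40% at 20 µM, limit read from the data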;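 note: cells challenged with 10 nM apelin-13 agonist together with compound; plate controls were apelin-13 plus DMSO wells for no effect and DMSO wells lacking apelin-13 for full effect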
CXCR6 block: blocks human CXCR6 beta-arrestin recruitment | O00574 | CHO-K1 PathHunter CXCR6 beta-arrestin, luminescence | inhibition, % at 20 µM | actives 0.36% (n = 360,000); in the data active = inhibition above about 34%, passing the limit was not always enough;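 note: antagonist mode with CXCL16 agonist at 10 nM final; 0% = 10 nM CXCL16 with DMSO and 100% = unstimulated wells without agonist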
Target sequence (O00574 whole entry, looked up): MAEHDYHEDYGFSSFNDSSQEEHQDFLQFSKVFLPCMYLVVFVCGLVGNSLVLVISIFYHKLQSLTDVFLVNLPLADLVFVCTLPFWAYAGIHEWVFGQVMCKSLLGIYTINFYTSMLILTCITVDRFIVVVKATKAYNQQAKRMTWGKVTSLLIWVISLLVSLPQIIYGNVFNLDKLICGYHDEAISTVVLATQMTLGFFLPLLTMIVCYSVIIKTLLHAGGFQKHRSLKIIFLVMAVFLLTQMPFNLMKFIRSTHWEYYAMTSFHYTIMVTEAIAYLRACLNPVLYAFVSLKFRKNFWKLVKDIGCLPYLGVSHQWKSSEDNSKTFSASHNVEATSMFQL
APJ agonist: APJ receptor agonism; P35414; CHO-K1 APJ PathHunter beta-arrestin, luminescence; 0% DMSO wells, 100% apelin; activation, % at 20 µM; actives 0.11% (n = 330,000);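 active = activation more than six SD over the plate average, tested at 20 µM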;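 note: 0% = DMSO alone and 100% = apelin-13 at 10 nM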
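Test system: CHO-K1 APJ beta-arrestin complementation cell line. Amount: cell density 1000 per well. Controls: DMSO negative, 10 nM Apelin-13 positive. Signal: luminescent beta-gal fragment complementation, chemiluminescent substrate. Read-out basis: agonist-driven arrestin binding to APJ. Timing: compound stimulation 90 min at 25 °C, detection 60 min.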
APJ antag confirm: APJ receptor antagonism confirmation; shares compounds with APJ antag; APJ beta-arrestin recruitment, luminescence, antagonist mode; inhibition, % at 20 µM; actives 66% (n = 950); AID 2766; in the data active = inhibition above about 50%
Active calls of the source: *; · = no result shown.

SMILES	EBI2 block	CCR6 antag	HTR2A ag	APJ antag	CXCR6 block	APJ agonist	APJ antag confirm
CN1CCS/C1=C\C=C1/SC(=S)N(CC(=O)O)C1=O	11	32	-5	·	21	·	·
CC(=O)OC[C@]1(OC(C)=O)C[C@@]23CC[C@H]4[C@@](C)(CCC[C@@]4(C)C(=O)O)[C@@H]2CC[C@@H]1C3	-16	-7	-1	-8	-8	-6	·
COc1ccc([C@H]2CC(=O)C=C(c3cc(F)ccc3OC)C2)cc1	19	17	-5	11	5	-5	·
COc1cc(C(=O)N2CCN(c3cccc(C)c3C)CC2)cc(OC)c1OC	-1	-2	-3	50*	4	-4	5
CO[C@@H]1CN(C)C(=O)c2ccc(NC(=O)c3ccccc3F)cc2OC[C@@H](C)N(CC2CCOCC2)C[C@@H]1C	-9	·	9	·	·	·	·
CC(C)OCc1ccc(C(=O)N2CCN(S(=O)(=O)c3ccc(Br)s3)CC2)cc1	34	0	5	-3	-7	-2	·
COc1ccc(NC(=O)CS(=O)(=O)c2ccc(C)cc2)c(OC)c1	-12	2	-2	110*	7	-3	17
O=C1NC[C@H](CC2CCCCC2)N(CCC23CC4CC(CC(C4)C2)C3)C1=O	14	·	7	·	-1	·	·
O=S1(=O)Nc2c(ccc3cccnc23)-c2ccccc21	37	61*	-11	53*	42*	-11	43
COc1ccc(-c2csc(NC(=S)NC(=O)/C=C/c3ccc(C(C)C)cc3)n2)cc1OC	-3	17	-1	41*	22	-12	44
O=C(CCN1C(=O)C2C3CC(C(Br)C3Br)C2C1=O)OCC(=O)c1cccc([N+](=O)[O-])c1 (centres undefined)	12	55*	-1	59*	28	-13	100*
O=C(CC[C@H]1O[C@@H](n2cnc3c(NC(=O)c4ccccc4)ncnc32)[C@H](O)[C@@H]1O)NCCc1cc2ccccc2[nH]1	-4	·	7	·	-4	·	·
COc1ccc(C(=O)NC(=S)Nc2nc(-c3ccc(OC)c(Br)c3)cs2)cc1Br	-12	27	-3	43*	15	-1	30
O=C(CC[C@H]1O[C@@H](n2ccc(=O)[nH]c2=O)[C@H](O)[C@@H]1O)NC1CCN(Cc2ccccc2)C1 (some centres undefined)	-4	·	1	·	5	·	·
Cc1ccc(C(=O)CNc2cccc(Cl)c2)cc1	15	47	-4	66*	20	-9	77*
O=C(Nc1ccc([N+](=O)[O-])cc1Cl)c1cc(Cl)ccc1O	-5	29	0	5	8	5	·
O=C(O)C(c1ccccc1)N1C(=O)/C(=C\c2ccc(O)c(O)c2)SC1=S (centres undefined)	10	53*	2	45*	42*	-7	87*
O=C(Nc1ccc(F)cc1)C(c1ccnc2ccccc12)N1CCN(CC(=O)N2CCCC2)CC1 (centres undefined)	-4	·	-1	·	·	·	·
Fc1ccc(CN2CCN(c3ncccn3)CC2)c(F)c1	0	-4	10	10	-5	-2	·
COc1ccc(C(=O)CNc2ccccc2CO)cc1	4	91*	-5	40*	18	-8	149*
O=C(C1=C(Nc2ccccc2)c2ccccc2S(=O)(=O)N1)c1ccccc1	10	70*	-1	45*	33	-6	72*
O=C1NN(c2cccc(Br)c2)C(=O)/C1=C/c1ccc(-c2cc([N+](=O)[O-])ccc2O)o1	12	86*	0	61*	62*	-8	98*
O=C(C1CC1)N1CCc2cc(S(=O)(=O)NCCCN3CCCCC3)ccc21	-9	-7	-2	16	-4	2	·
CC(C)(C)c1ccc(C(=O)N2CCC(C(=O)c3ccccc3)CC2)cc1	12	7	-12	-2	-1	-1	·
Cc1cccn2c(=O)c3cc(C(=O)NC4CCCCC4)c(=N)n(Cc4ccccc4)c3nc12	16	12	-6	52*	2	-12	30
SMILES	EBI2 block	CCR6 antag	HTR2A ag	APJ antag	CXCR6 block	APJ agonist	APJ antag confirm
O=C1[C@H]2[C@@H]3CCN1CCC[C@@H]2C=C[C@@H]3c1ccc(Br)cc1	8	·	-4	·	-7	·	·
Cc1cc2nc(C)c(Cl)c(=O)n2[nH]1	-12	7	0	-9	4	2	·
CCOc1ccc(OCC(=O)Nc2ccc(OC)cc2)cc1	-7	6	0	11	-7	2	·
Cc1ccc(/C=C2/NC(=O)N(Cc3ccccc3)C2=O)o1	-2	13	-1	61*	8	-9	37
COc1ccc(CCn2c(=N)c(C(=O)NC3CCCC3)cc3c(=O)n4cccc(C)c4nc32)cc1	-3	0	-1	46*	1	1	-2
COC(=O)C[C@@H]1OC[C@H](Cc2ccccc2)N1S(=O)(=O)c1ccc(C)cc1	3	·	6	·	·	·	·
COc1cc(/C=C2\SC(=S)N(NC(=O)c3cccc(O)c3)C2=O)ccc1O	13	56*	1	41*	42*	-8	95*
C=C(C)Cn1c2ccc(NC(=O)NCc3ccc(F)cc3)cc2c(=O)n1C	-11	·	-3	·	-13	·	·
Cc1c(NC(=O)/C(C#N)=C/c2c(Oc3ccccc3)nc3ccccn3c2=O)c(=O)n(-c2ccccc2)n1C	28	2	3	7	0	-1	·
O=C1NC(=S)N/C1=C/c1cccc([N+](=O)[O-])c1O	6	46	-5	43*	44*	-11	79*
COC(CNC(=O)CCc1c(C)nc2c(c(C)nn2-c2ccc(C)cc2)c1C)OC	7	13	5	-8	5	1	·
COc1ccc(CNC(=O)CC[C@H]2O[C@@H](n3cnc4c(NC(=O)c5ccccc5)ncnc43)[C@H](O)[C@@H]2O)cc1	1	·	2	·	0	·	·
O=C(O)/C=C/c1ccc([N+](=O)[O-])o1	9	-4	-2	-39	-8	1	·
S=C1NCCc2ccccc2C1c1ccccc1Cl (centres undefined)	9	52*	-4	44*	35	-11	87*
CCOC(=O)c1c(-c2ccc(-c3ccccc3)cc2)csc1NC(=O)CNCCN(C)C	-7	78*	-10	43*	32	-6	96*
COc1ccccc1NCC(=O)c1ccc(Cl)cc1	-3	71*	-4	72*	38	-16	110*
Oc1ccccc1/C=N/Nc1cc(N2CCCC2)nc(N2CCCC2)n1	28	35	-3	42*	16	-3	42
O=S(=O)(N/N=C\c1ccc(-c2ccccc2Cl)o1)c1ccccc1	14	46	-4	59*	16	-12	59*
Cc1ccc(C(=O)COC(=O)C2CC3CCCC(C2)C3=O)cc1[N+](=O)[O-] (centres undefined)	-2	25	2	43*	18	-9	22
OC(COc1ccc(Br)cc1)Cn1ccnc1 (centres undefined)	7	4	0	2	4	-2	·

Screens as filed in PubChem BioAssay.
